Like-named read-outs stand apart in the source and are kept apart here.
Key:
Type in all cases: biochemical
[1] = target: T1, JMJD2E (Homo sapiens, UniProt B2RXH2); experiment: FDH-coupled spectrophotometric turnover assay of JMJD2E; conditions: for JMJD2E Residual Activity (%): enzyme concentration 400 nM, 200 μM compound concentration
T1 sequence (B2RXH2 1-506): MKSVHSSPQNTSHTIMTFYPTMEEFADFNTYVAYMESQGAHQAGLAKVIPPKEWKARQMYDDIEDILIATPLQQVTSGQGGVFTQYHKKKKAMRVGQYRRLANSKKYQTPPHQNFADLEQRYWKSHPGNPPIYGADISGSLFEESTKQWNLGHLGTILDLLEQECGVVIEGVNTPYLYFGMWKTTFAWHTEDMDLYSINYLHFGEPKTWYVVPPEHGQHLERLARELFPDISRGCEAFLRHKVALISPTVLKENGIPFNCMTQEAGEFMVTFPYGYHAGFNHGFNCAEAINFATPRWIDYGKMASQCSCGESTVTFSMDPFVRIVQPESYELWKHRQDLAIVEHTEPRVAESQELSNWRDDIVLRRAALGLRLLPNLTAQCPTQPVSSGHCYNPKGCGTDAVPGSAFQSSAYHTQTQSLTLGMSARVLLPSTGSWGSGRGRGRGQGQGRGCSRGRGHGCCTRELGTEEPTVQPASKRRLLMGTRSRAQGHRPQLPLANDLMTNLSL

[2] = target: PHD2 (Homo sapiens, UniProt Q9GZT9); experiment: PHD2 fluorescence-based; conditions: for PHD2 inhibition (in words): 400 μM inhibitor concentration; for PHD2 Residual Activity (%): HTRF-based assay, enzyme concentration 20 nM, 400 μM compound concentration
[3] = target: T2, formaldehyde dehydrogenase (FDH) (Pseudomonas putida, UniProt P46154); experiment: FDH counterscreen, spectrophotometric assay; conditions: enzyme concentration 50 μM, 200 μM compound concentration
T2 sequence (P46154 1-399): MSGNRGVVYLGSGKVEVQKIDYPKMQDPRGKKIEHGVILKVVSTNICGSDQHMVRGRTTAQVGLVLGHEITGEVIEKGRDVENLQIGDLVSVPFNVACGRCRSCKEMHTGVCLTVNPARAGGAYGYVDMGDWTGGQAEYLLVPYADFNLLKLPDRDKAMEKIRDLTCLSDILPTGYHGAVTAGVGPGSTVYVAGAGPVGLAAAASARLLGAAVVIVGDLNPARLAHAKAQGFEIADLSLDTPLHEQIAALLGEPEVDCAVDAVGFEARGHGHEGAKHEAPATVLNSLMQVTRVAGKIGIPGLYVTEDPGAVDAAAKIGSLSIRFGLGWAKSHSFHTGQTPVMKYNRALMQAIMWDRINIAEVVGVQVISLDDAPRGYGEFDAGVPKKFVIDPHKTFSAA
Summary of the method: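 Counterscreen run on the coupling enzyme alone to exclude false JMJD2E hits from FDH inhibition. FDH turnover of formaldehyde with NAD+ followed spectrophotometrically. Enzyme 50 μM; test compound at 200 μM; activity expressed as residual % of uninhibited FDH.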

Chain of PHD2 (Q9GZT9 whole entry): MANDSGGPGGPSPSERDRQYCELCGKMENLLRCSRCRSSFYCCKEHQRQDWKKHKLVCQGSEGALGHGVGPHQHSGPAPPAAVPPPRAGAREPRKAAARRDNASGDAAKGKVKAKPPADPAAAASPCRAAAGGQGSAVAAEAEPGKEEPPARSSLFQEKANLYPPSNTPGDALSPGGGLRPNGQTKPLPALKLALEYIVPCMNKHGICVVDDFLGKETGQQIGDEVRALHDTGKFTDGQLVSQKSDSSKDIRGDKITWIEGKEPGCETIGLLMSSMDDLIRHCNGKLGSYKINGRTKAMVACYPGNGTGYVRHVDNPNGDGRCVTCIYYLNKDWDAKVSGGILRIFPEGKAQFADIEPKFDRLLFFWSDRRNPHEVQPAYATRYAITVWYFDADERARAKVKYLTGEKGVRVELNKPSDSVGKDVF

SMILES	JMJD2E inhibition (in words) ([1]; FDH-coupled assay)	JMJD2E Residual Activity (%) ([1]; FDH-coupled assay)	PHD2 inhibition (in words) [2]	PHD2 Residual Activity (%) [2]	FDH Residual Activity (%) [3]	IC50 [1]	IC50 ([1]; read-out: JMJD2E IC50, FDH-coupled assay)
O=C(O)c1ccnc(C(=O)O)c1/C=C/c1ccccc1 [Compound 35, (E)-3-Styrylpyridine-2,4-dicarboxylic acid]	some recovery of inhibitory potency	25%		85%	87%	66 µM	
Nc1c(C(=O)O)ccnc1C(=O)O [Compound 50, 3-amino-2,4-PDCA]	highly active			23%			~0.1 µM
O=C(O)c1ccnc(C(=O)O)c1 [Compound 5, 2,4-pyridine dicarboxylic acid, reference compound]		0%		22%	100%		

Continued, values first:

JMJD2E inhibition (in words) ([1]; FDH-coupled assay)	JMJD2E Residual Activity (%) ([1]; FDH-coupled assay)	PHD2 inhibition (in words) [2]	PHD2 Residual Activity (%) [2]	FDH Residual Activity (%) [3]	IC50 [1]	IC50 ([1]; read-out: JMJD2E IC50, FDH-coupled assay)	SMILES
inactive	48%	inactive	88%	91%			O=C(O)c1ccnc(C(=O)O)c1Oc1ccccc1 [Compound 36, 3-Phenoxypyridine-2,4-dicarboxylic acid]
	84%		100%	100%			O=C(O)c1ccnc(C(=O)O)c1-c1ccccc1 [Compound 34, 3-Phenylpyridine-2,4-dicarboxylic acid]
potent	0%	do not inhibit PHD2	100%	83%			O=C(O)c1ccnc(C(=O)O)c1Nc1ccccc1 [Compound 37, 3-(Phenylamino)pyridine-2,4-dicarboxylic acid]
